sPLA2-III inh = Blocks human group III sPLA2 activity | inhibition, % at 12.2 µM | actives 0.56% (n = 370,000) | QFRET BODIPY PC-A2 liposome hydrolysis, fluorescence | Q9NZ20;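 active = inhibition above mean plus 3 SD of compounds lying within the high and low control bounds, cut at about 19% in these data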
Target sequence (Q9NZ20 whole entry, looked up): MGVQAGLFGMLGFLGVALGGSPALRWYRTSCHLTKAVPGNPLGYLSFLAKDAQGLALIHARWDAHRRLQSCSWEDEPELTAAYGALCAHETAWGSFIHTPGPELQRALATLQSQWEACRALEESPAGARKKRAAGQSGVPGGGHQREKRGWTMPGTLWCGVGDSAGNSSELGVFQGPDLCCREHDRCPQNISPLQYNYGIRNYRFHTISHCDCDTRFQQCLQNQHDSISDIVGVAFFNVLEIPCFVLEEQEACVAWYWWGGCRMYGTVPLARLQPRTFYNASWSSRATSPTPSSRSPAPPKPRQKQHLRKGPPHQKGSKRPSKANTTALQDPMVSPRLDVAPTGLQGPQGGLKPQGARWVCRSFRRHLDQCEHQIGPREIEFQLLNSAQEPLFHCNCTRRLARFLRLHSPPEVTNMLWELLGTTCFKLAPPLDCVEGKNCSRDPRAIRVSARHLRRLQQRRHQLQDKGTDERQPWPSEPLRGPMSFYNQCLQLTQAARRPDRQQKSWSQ
SKKanGAS inh = inhibitors of SKKanGAS S. pyogenes growth in kanamycin (SK-promoter or general growth effect); BacTiter-Glo, 6 h; inhibition, % at 7.5 µM; actives 1.3% (n = 300,000);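 active = mean replicate score, as percent of positive control median, at least 50; inconclusive = mean below 50 but one replicate at or above 50; inactive = mean and every replicate below 50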;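 also: strain carries kanamycin resistance gene driven by streptokinase promoter and grows in 40 µg/ml kanamycin; loss of luminescence reflects streptokinase promoter inhibition or plain growth inhibition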
ARFGAP1 inh = inhibitors of rat ARFGAP1. Q62848. actives 0.26% (n = 360,000). Arfgap1-stimulated ARF1 GTP hydrolysis, GDP FP detection. inhibition, % at 16.5 µM;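 active = inhibition above a per-plate limit, mean inhibition of low control wells plus 3 SD, cut at about 25% in these data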
Target sequence (Q62848 1-136 limits assumed): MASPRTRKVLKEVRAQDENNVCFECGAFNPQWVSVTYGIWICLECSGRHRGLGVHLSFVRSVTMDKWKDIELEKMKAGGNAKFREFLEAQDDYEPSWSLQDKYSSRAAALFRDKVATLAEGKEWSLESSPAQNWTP
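Material: rat Arfgap1 GAP domain (His6, aa 1-136), purified enzyme. Also added: human ARF1(Δ1-17)-GTP substrate. Compound dosing: 16.5 µM single point, 1.26% DMSO. Timing: enzyme reaction 120 min at 25 °C after 20 min preincubation. Signal: GDP detection by fluorescence polarization. Read-out basis: percent inhibition of GAP-stimulated GDP formation, scaled between DMSO and no-Arfgap1 medians.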
Calb FLC = C. albicans growth modulation with fluconazole | C. albicans CaCi-2 + fluconazole, Alamar Blue growth, 48 h | growth inhibition, % (test concentration not listed) | actives 0.57% (n = 300,000);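 active = growth inhibition above about 58% in most replicates, limit read from the data, passing the limit was not always enough; inconclusive = exactly half the replicates above a set limit; inactive = most replicates below a set limit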;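 also: all wells also contain fluconazole at 8 µg/ml as a sub-toxic cotreatment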
ASAP1 GAP inh = blocks human ASAP1-stimulated Arf1 GTP hydrolysis; Q9ULH1; GDP FP detection; inhibition, % at 16.5 µM; actives 0.19% (n = 360,000); AID 624377; in the data active = inhibition above about 25%
Each line names hits and unclear results; the compound was inactive in the other large screens. Hits are enriched below; roughly 2.3% of the tested compounds scored in any of these assays.

S=C(NC1CCCC1)NC1CCCC1	none
COc1cc(OC)c(OC)cc1/C=N/n1c(-c2n[nH]c3c2CCC3)n[nH]c1=S	none
CCn1c(=O)n(CC(=O)N2CCN(c3ccc(F)cc3)CC2)c(=O)c2ccccc21	none (no result: SKKanGAS inh, ARFGAP1 inh, Calb FLC, ASAP1 GAP inh)
CCc1nnc(NC(=O)c2ccc(S(=O)(=O)N3CCCc4ccccc43)cc2)o1	SKKanGAS inh 86
COC(=O)[C@]12C[C@H](CC(=O)N3CCC(c4ccccc4)CC3)C(=O)N(Cc3ccco3)C1=C[C@H](C(C)(C)C)O[C@@H]2C	none (no result: SKKanGAS inh, ARFGAP1 inh, Calb FLC, ASAP1 GAP inh)
COc1cc(/C=N/NC(=O)C23CC4CC(CC(C4)C2)C3)cc(Br)c1O	none
O=C(Nc1ccc(-c2cscn2)cc1)C1CCCN(Cc2ccccc2)C1 (centres undefined)	none
Cc1c(N=NC2=C(O)CC(C)(C)CC2=O)c(=O)n(-c2ccccc2)n1C	Calb FLC 96
C/C(=N\NC(=O)c1cccc(N/N=C(\C)c2cc(O)ccc2O)c1)c1cc(O)ccc1O	Calb FLC 103
O[C@H](COc1ccc(F)cc1)CN1CCC(C(O)(c2ccccc2)c2ccccc2)CC1	none (no result: SKKanGAS inh, ARFGAP1 inh, Calb FLC, ASAP1 GAP inh)
c1ccc(-c2cc(-c3ccncc3)nc3ccc4ccccc4c23)cc1	SKKanGAS inh 100.1
COC(=O)[C@]12C[C@H](CC(=O)NCc3ccc(C)o3)C(=O)N(Cc3ccco3)C1=C[C@H](C(C)C)O[C@@H]2C1CC1	none (no result: SKKanGAS inh, ARFGAP1 inh, Calb FLC, ASAP1 GAP inh)
COC(=O)[C@]12C[C@H](CC(=O)NCCc3ccccc3OC)C(=O)N(CCc3ccc(OC)c(OC)c3)C1=C[C@H](C(C)(C)C)O[C@@H]2C	none (no result: SKKanGAS inh, ARFGAP1 inh, Calb FLC, ASAP1 GAP inh)
CCS(=O)(=O)c1nc(S(=O)(=O)c2ccc(C)cc2)c(NCCN2CCOCC2)s1	SKKanGAS inh 54.1
COc1cc(OC)nc(NC(C)=O)n1	none
CCCCCCCN1N=C(C)C(C(=O)c2ccccc2)C1=O (centres undefined)	SKKanGAS inh inconclusive
O=C(COc1ccccc1-c1ccccc1)N/N=C/c1ccc2ccccc2c1	SKKanGAS inh 88
CCc1nnc(NC(=O)CN2C(=O)CCC2=O)s1	none
CCOc1ccc(-n2c(-c3ccc(OC)cc3)c[n+]3c2CCCCC3)cc1	Calb FLC 110.1
CCn1cc(/C=C/c2cc[n+](C)cc2)c2ccccc21	Calb FLC 94
CC1(C)CC(=O)C=C(Nc2ccc(O)cc2)C1	none (no result: SKKanGAS inh, Calb FLC)
O=C(Nc1ccc(C2=NCCN2)cc1)c1ccc(C(=O)Nc2ccc(C3=NCCN3)cc2)c([N+](=O)[O-])c1	ARFGAP1 inh 27, Calb FLC 107
Oc1ccc(NC(=S)N=Nc2c(O)[nH]c3ccccc23)cc1	none
CCOC(=O)CSC1=C(C#N)C(c2sccc2C)C(C(C)=O)=C(C)N1 (centres undefined)	Calb FLC inconclusive
Cc1ccc(N2CCN(c3ccc(C)cc3)C2c2cccnc2)cc1	none
CCOC(=O)C(C(=O)Nc1ccccn1)C1CCCCC1 (centres undefined)	none
COc1ccc(CNCC(O)(c2ccc(Cl)cc2)c2ccc(Cl)cc2)cc1OC	none (no result: SKKanGAS inh)
CCOC(=O)N1CCN(C(=O)c2ccc3c(c2)NC(=O)/C(=C\c2ccc(OC)c(OC)c2)S3)CC1	SKKanGAS inh 101.1
COC(=O)c1cc(-c2ccc(Br)cc2)c2c(=O)n(C)c(=O)n(C)c2n1	SKKanGAS inh 52.1
Cc1cccc(NC(=S)N/N=C(\c2ccccc2)C(C)C)c1	SKKanGAS inh 69, Calb FLC 102
CSc1nc(SCC(=O)O)c2sc3nc(-c4ccccc4)c4c(c3c2n1)CCC4	SKKanGAS inh 68
CCOC(=O)c1c(NC(=O)C2CCCO2)sc(C(N)=O)c1C (centres undefined)	none
COc1ccc(-c2ccc3nncn3c2)cn1	none (no result: SKKanGAS inh, Calb FLC)
C[C@@H]1Cn2cnc(C(=O)N(C)Cc3ccccc3)c2C(=O)N1	none (no result: SKKanGAS inh, Calb FLC)
COc1ccc(CCNc2ncnc3sc(C)cc23)cc1OC	Calb FLC 107
COc1ccc(-c2oc3ccc(N4CCOCC4)cc3c2C#CC2(O)CCCCC2)cc1	SKKanGAS inh 69.2
Fc1cccc(Cl)c1C1Nc2cccc3cccc(c23)N1	none
CC1(C)c2cc(Cl)ccc2-n2c1cc(O)c(-c1ccccc1)c2=O	none
CC(C)(C)C(=O)NC(NC(=S)Nc1sc2c(c1C#N)CCCC2)C(Cl)(Cl)Cl (centres undefined)	SKKanGAS inh 50
CCCNC(=O)c1ccc(N2CCC3(CC2)CC(c2ccccc2)=NO3)c(NC(=O)c2ccco2)c1	SKKanGAS inh 49.8
C/C(=N\NC(=O)c1ccc(Cl)cc1)c1ccccn1	SKKanGAS inh 87
Cc1cc(N/N=C/c2cccc(Cl)c2)nc(-n2nc(C)cc2C)n1	SKKanGAS inh 103.5
CCCSc1cc(N2CCCC2)nc(-c2ccccc2)n1	SKKanGAS inh 52
Cc1ccc(C2C(/C=C3/SC(=S)NC3=O)=C(c3cccs3)Oc3ccccc32)cc1 (centres undefined)	SKKanGAS inh 112.5
CC/C(=N\NC(=S)Nc1cc(C)ccc1C)c1ccc(OC(F)F)cc1	SKKanGAS inh 69
O=C(CCNC(=O)c1ccco1)NNC(=O)c1ccc(Br)cc1	none (no result: SKKanGAS inh, Calb FLC)
CCCC[n+]1ccn(C2=C([O-])c3ccccc3C(=O)/C2=N\S(=O)(=O)c2ccc(Cl)cc2)c1	SKKanGAS inh 61
CCOc1cc(CCNC(=O)c2cc3ccsc3n2C)ccc1OC	none (no result: SKKanGAS inh, ARFGAP1 inh, Calb FLC, ASAP1 GAP inh)
S=C(Nc1ccccc1)Nc1nc2ccccc2n1CCOc1ccc(Cl)cc1	Calb FLC 92
Clc1ccc(-c2n[nH]c3c2CCC3)c(Cl)c1	SKKanGAS inh 95.7
Cc1nc2ccc(N=NC3=C(O)CC(C)(C)CC3=O)cc2s1	none
O=C(c1ccc(Cn2c(=O)[nH]c3ccccc3c2=O)cc1)N1CCN(c2ccc(F)cc2)CC1	Calb FLC 62.9
O=C(NNC1=C(C(=O)C(F)(F)F)CCC1)c1ccc(Cl)cc1	SKKanGAS inh 101, Calb FLC 109
COc1ccc(C(=O)c2c(C(F)(F)F)oc3c2C(=O)c2ccccc2C3=O)cc1OC	SKKanGAS inh 99.8
O=C(Nc1ccccc1)Nc1nc(-c2ccccc2)cs1	none
CCOC(=O)C1(Cc2ccccc2)CCN(Cc2ccnc3ccccc23)CC1	none (no result: SKKanGAS inh, ARFGAP1 inh, Calb FLC, ASAP1 GAP inh)
Cn1c(SCC2CCCCC2)nnc1-c1ccco1	none (no result: SKKanGAS inh, ARFGAP1 inh, Calb FLC, ASAP1 GAP inh)
CC(NCc1ccco1)C(=O)N1CCCN(C)CC1 (centres undefined)	none (no result: SKKanGAS inh, ARFGAP1 inh, Calb FLC, ASAP1 GAP inh)
COc1ccc(N2Cc3ccc(C(=O)N/N=C\c4ccc(O)cc4O)cc3C2)cc1	Calb FLC 93 (no result: sPLA2-III inh, ARFGAP1 inh, ASAP1 GAP inh)
O=C(NC(=S)Nc1ccc(N2CCOCC2)cc1)c1cccc([N+](=O)[O-])c1	none
CCc1cc2c(nc1CC)CCCN2Cc1ccc(Br)cc1	none (no result: SKKanGAS inh, Calb FLC)
C[C@H]1[C@H](N(Cc2cccs2)Cc2cccs2)CC[C@@]23CCCN2C(=O)CCC[C@@H]13	none (no result: SKKanGAS inh, ARFGAP1 inh, Calb FLC, ASAP1 GAP inh)
